The values that follow come from ChEMBL document CHEMBL5360535, “Expanding the scope of novel 1,2,3-triazole derivatives as new antiparasitic drug candidates” (RSC Med Chem, 2023).

Each structure is given as a SMILES string.

A word on the IC50: it is the concentration that inhibits the measured activity by half.

Data set [1] in a line: Selectivity index, ratio of IC50 for African green monkey Vero cells to IC50 for Plasmodium falciparum W2. As to conditions: read-out: Ratio IC50. It is filed as toxicity, cell-based. In outline: (§1)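 SI = Vero IC50 (Neutral Red, 48 h) divided by P. falciparum IC50. Parasite IC50 was from asynchronous D6 or W2 cultures (2% hematocrit, 2% parasitemia), with DMSO-dissolved compounds diluted in RPMI-1640. Incubation was 48 h at 37 °C under 90% N₂/5% CO₂/5% O₂, with growth read by pLDH activity (Malstat). Chloroquine and artemisinin were positive controls.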

For data set [2], the system named is Plasmodium falciparum. Put plainly: Antimalarial activity against chloroquine-sensitive Plasmodium falciparum D6 assessed as parasite growth inhibition incubated for 48 hrs by LDH assay. The data set is classed as functional, organism-based. The settings on record: D6, 48 h. In outline:
(§2)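 Asynchronous P. falciparum cultures (2% hematocrit, 2% parasitemia) were exposed to DMSO-dissolved compound dilutions in RPMI-1640. They were held at 37 °C for 48 h in a humidified chamber under 90% N2/5% CO2/5% O2. Growth was read as pLDH activity with Malstat reagent, with medium, RBC and DMSO controls. IC50 came from non-linear logistic dose-response regression, in triplicate.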

Data set [3] can be described thus: Selectivity index, ratio of IC50 for African green monkey Vero cells to IC50 for Plasmodium falciparum D6. It is filed as toxicity, cell-based. As to conditions: read-out: Ratio IC50. The method, boiled down: as §1
The nature of data set [4]: Cytotoxicity against African green monkey Vero cells incubated for 48 hrs by Neutral Red assay. The data set is classed as toxicity, cell-based, Chlorocebus sabaeus. In outline:
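Vero cells were maintained in RPMI with 10% heat-inactivated FCS, 0.15% NaHCO₃ and penicillin/streptomycin at 37 °C under 5% CO₂. Confluent monolayers were exposed to various concentrations up to a maximum of 4.75 μg mL⁻¹ for 48 h at 37 °C. Viability was read by Neutral Red uptake, with DMSO as negative control. IC50 was taken from the concentration–response curve.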

Data set [5] concerns Plasmodium falciparum. Put plainly: Antimalarial activity against chloroquine-resistant Plasmodium falciparum W2 assessed as parasite growth inhibition incubated for 48 hrs by LDH assay. As to conditions: W2, 48 h. The data set is classed as functional, organism-based. The method, boiled down:
as §2

In the next data set the test system is Leishmania donovani. Put plainly: Antileishmanial activity against Leishmania donovani promastigotes assessed as parasite growth inhibition incubated for 72 hrs by alamar blue staining based assay. The data set is classed as functional, organism-based. The method, boiled down: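 L. donovani S1 Sudan strain promastigotes were grown at 26 °C in RPMI-1640 (no bicarbonate or pyruvate) with 10% FBS. Compound dilutions were added to cultures at 2 × 10⁶ cells per mL, at final 40, 8 and 1.6 μg mL⁻¹ (footnote: at least six concentrations, each in duplicate). Incubation was 72 h at 26 °C, with Alamar blue read-out. IC50 came from non-linear logistic regression. Experiments were run in triplicate.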

The subject of data set [6] is Plasmodium falciparum. Put plainly: Antiparasitic activity against chloroquine-resistant Plasmodium falciparum W2 infected in red blood cells assessed as inhibition of parasite growth by HRP2 assay. It is filed as functional, organism-based, Red blood cell. As to conditions: W2, Erythrocyte.

As for `CCCCCCCCCCc1cn(Cc2ccccc2)nn1`, the values for the selectivity ratio in data set [1] and in data set [3] were more than 1.48 and more than 1.44, respectively. The IC50 in the data set with Plasmodium falciparum [2] amounted to 11 µM; in the data set on Plasmodium falciparum [5] it was 10.7 µM. In data set [4], this compound returned an IC50 at 48 h of more than 15.9 µM.

For the compound `c1ccc(Cn2cc(-c3ccccc3)nn2)cc1`, the IC50 in the data set with Leishmania donovani worked out at 85 µM.

In the case of `CCCCCCCCc1cn(Cc2ccccc2)nn1`, in the data set with Leishmania donovani, the IC50 amounted to 22.1 µM.

Regarding `CCCCCCCCCCn1cc(C(=O)OC)nn1`, the selectivity ratio in data set [1] was more than 2.64; in data set [3], more than 1.58. Moreover, the IC50 came out at 78.5 µM with Leishmania donovani, 11.2 µM in the data set on Plasmodium falciparum [2] and 6.73 µM in the data set on Plasmodium falciparum [5]. In data set [4], this compound yielded an IC50 at 48 h of more than 17.8 µM.

For `CCCCCCCCn1cc(CO)nn1`, the results for the selectivity ratio in data set [1] and in data set [3] were more than 3.39 and more than 1.7, respectively. Moreover, the IC50 was 13.3 µM with Plasmodium falciparum [2] and 6.63 µM in the data set on Plasmodium falciparum [5]. For the same compound, the IC50 at 48 h in data set [4] is more than 22.5 µM.

For `COC(=O)c1cn(Cc2ccccc2)nn1`, the IC50 with Leishmania donovani was 92.1 µM.

On to `O=C(O)c1cn(Cc2ccccc2)nn1`, for which, in the data set on Leishmania donovani, the IC50 turned out to be 18.7 µM.

Consider `CCCCCc1cn(C/C=C(\C)CC/C=C(\C)CCC=C(C)C)nn1`, for which the selectivity ratio in data set [1] is more than 2.07; in data set [3], more than 3.96. Besides, the IC50 in the data set with Plasmodium falciparum [2] came out at 3.49 µM; with Plasmodium falciparum [5], 6.69 µM. This compound displayed an IC50 at 48 h in data set [4] of more than 13.8 µM.

For `COC(=O)c1cn(CC=C(C)C)nn1`, the values for the selectivity ratio in data set [1] and in data set [3] were 1.06 and more than 1, respectively. In addition, the IC50 with Plasmodium falciparum [2] was 24.3 µM; with Plasmodium falciparum [5], 23.1 µM. Moreover, the IC50 at 48 h in data set [4] was more than 24.3 µM.

Regarding `CCCCCc1cn(CCCc2ccccc2)nn1`, the selectivity ratio in data set [1] was more than 1.7; in data set [3] it was more than 1.13. Besides, the IC50 in the data set on Plasmodium falciparum [2] worked out at 16.3 µM; with Plasmodium falciparum [5], 10.9 µM. In data set [4], this compound gave an IC50 at 48 h of more than 18.5 µM.

With `CC(C)=CCC/C(C)=C/CC/C(C)=C\Cn1cc(C(C)O)nn1` (stereo not drawn), the IC50 with Leishmania donovani was determined as 59.9 µM.

As to `CCCCCCCCc1cn(C/C=C/c2ccccc2)nn1`, the results for the selectivity ratio in data set [1] and in data set [3] were more than 1.58 and more than 1.48, respectively. The results for the IC50 in the data set on Plasmodium falciparum [2] and with Plasmodium falciparum [5] were 10.8 µM and 10.1 µM, respectively. Further, the IC50 at 48 h in data set [4] is more than 16 µM.

With `O=Cn1cc(-c2ccnc3cc(Cl)ccc23)nn1`, the IC50 in the data set on Plasmodium falciparum [6] was found to be 1.4 µM.

With `CCOC(=O)Cn1cc(C(=O)OC)nn1`, the selectivity ratio in data set [1] and in data set [3] was more than 1.7 throughout. Besides, the IC50 in the data set on Plasmodium falciparum [2] and in the data set on Plasmodium falciparum [5] was 12.3 µM each time. In data set [4], this compound had an IC50 at 48 h of more than 20.9 µM.

For the compound `CC(C)=CCC/C(C)=C/CC/C(C)=C\Cn1cc(CCO)nn1`, the figures for the selectivity ratio in data set [1] and in data set [3] were more than 7.31 and more than 5.46, respectively. Further, the IC50 was 63 µM in the data set on Leishmania donovani, 2.74 µM in the data set with Plasmodium falciparum [2] and 2.05 µM in the data set on Plasmodium falciparum [5]. The same compound yielded an IC50 at 48 h in data set [4] of more than 15 µM.

On to `C(=C\c1ccccc1)/Cn1cc(-c2ccccc2)nn1`, for which the results for the selectivity ratio in data set [1] and in data set [3] were more than 1.4 and more than 1.58, respectively. Also, the results for the IC50 with Plasmodium falciparum [2] and in the data set with Plasmodium falciparum [5] were 11.5 µM and 13 µM, respectively. The compound also yielded an IC50 at 48 h in data set [4] of more than 18.2 µM.

Consider `CCCCCc1cn(C/C=C/c2ccccc2)nn1`, for which, in the data set on Leishmania donovani, the IC50 was determined as 74.4 µM.

For `CC(C)=CCC/C(C)=C/CC/C(C)=C\Cn1cc(CO)nn1`, the IC50 in the data set with Leishmania donovani is 59.3 µM.

With `CCCc1cn(CCCc2ccccc2)nn1`, the selectivity ratio in data set [1] was more than 1.83; in data set [3] it was more than 1.36. Moreover, the IC50 in the data set on Plasmodium falciparum [2] stood at 15.3 µM; in the data set on Plasmodium falciparum [5], 11.3 µM. This compound also had an IC50 at 48 h in data set [4] of more than 20.7 µM.

With `CC(C)=CCC/C(C)=C/CC/C(C)=C/Cn1cc(C(C)(C)O)nn1`, the figures for the selectivity ratio in data set [1] and in data set [3] were more than 7.2 and more than 6.09, respectively. Besides, the IC50 in the data set on Leishmania donovani came to 48.3 µM; in the data set on Plasmodium falciparum [2], 2.35 µM; with Plasmodium falciparum [5] it was 1.99 µM. In data set [4], this compound had an IC50 at 48 h of more than 14.3 µM.

Turning to `CC(C)=CCC/C(C)=C/CC/C(C)=C\Cn1cc(C(C)(C)O)nn1`, in the data set on Leishmania donovani, the IC50 worked out at 63.4 µM.

For the compound `CCCc1cn(C/C=C/c2ccccc2)nn1`, the selectivity ratio in data set [1] and in data set [3] was less than 1 throughout. The IC50 in the data set with Plasmodium falciparum [2] was determined as 20.9 µM; in the data set on Plasmodium falciparum [5] it was 22 µM. This compound also returned an IC50 at 48 h in data set [4] of more than 20.9 µM.

For the compound `CC(C)=CCC/C(C)=C/CC/C(C)=C/Cn1cc(C(C)O)nn1` (stereo not drawn), the IC50 in the data set with Leishmania donovani amounted to 56.7 µM.

For the compound `CC(C)=CCC/C(C)=C/CC/C(C)=C/Cn1cc(CO)nn1`, the IC50 in the data set on Leishmania donovani was 56 µM.

For `CC(C)=CCC/C(C)=C/CC/C(C)=C/Cn1cc(CCO)nn1`, in the data set with Leishmania donovani, the IC50 is 63 µM.

With `c1ccc(CCCn2cc(-c3ccccc3)nn2)cc1`, in the data set with Leishmania donovani, the IC50 was 68.4 µM.

As to `C[C@@H]1CC[C@H]2[C@@H](C)C(=O)O[C@@H]3O[C@@]4(C)CC[C@@H]1[C@]32OO4` [ARTEMISININ], the selectivity ratio in data set [1] and in data set [3] was more than 179 in each case.
